TRPML3 ag: activates the human TRPML3 channel; Q8TDD5; HEK293 TRPML3-YFP, Fluo-8 calcium fluorescence; 100% = the carbachol control signal; activation, % at 3 µM; 220,000 compounds, 0.29% hits; AID 1448;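 active = activation above its plate's cutoff, the mean activation of the plate's test wells plus 3 SD, cut at about 12% in these data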
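Test system – HEK293 line with stable expression of human TRPML3-YFP channel · Control set – carbachol 87 µM final as high control (100%), DMSO as low control (0%) · Signal – Fluo-8 calcium dye fluorescence, ex 470-495, em 515-575 nm · Incubation – 1-h 37 °C dye load, 5-s basal, 120-s post-compound reads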
TAAR1 ag: human TAAR1 agonism. activation, % at 3 µM. 360,000 compounds, 0.99% hits. AID 624467. CHO RD-HGA16 TAAR1, Fluo-8 calcium fluorescence; vehicle wells 0%, saturating PEA agonist 100%;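 active = activation above the mean activation of all test compounds in the run plus 3 SD, cut at about 38% in these data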
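Assay system: CHO-derived RD-HGA16 cells with stable Gα16 and human TAAR1; timing: 17-24 h seeding, 75 min 37 °C dye, 30 min RT; read-out: % activation from peak over basal fluorescence ratio, DMSO-to-PEA scaled; measured by: kinetic Fluo-8 calcium fluorescence; benchmarks: low control DMSO, high control PEA (EC100); doses: 3 µM single concentration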
TAAR1 antag: human TAAR1 antagonism. Q96RJ0. CHO RD-HGA16 TAAR1, Fluo-8 calcium fluorescence, antagonist. inhibition, % at 3 µM. 360,000 compounds, 1.5% hits. AID 624466;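 active = inhibition above a per-plate cutoff, the mean inhibition of test compounds on that plate plus 3 SD, cut at about 49% in these data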
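Test system – hTAAR1-expressing CHO RD-HGA16 cells, Gα16-coupled · Reagent – β-PEA at EC80 concentration, post-compound challenge · Compound dosing – 3 µM, single point · Timing – 140 s kinetic read after compound, 140 s after agonist · Detection – Fluo-8 intracellular calcium dye fluorescence, real-time kinetic reads · Control set – DMSO and EC80 PEA controls · Repeats – n of 1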
GPR7 antag: blocks human GPR7 receptor signaling; GPR7-expressing cells, fluorescence antagonist assay; inhibition, % at 4.4 µM; 290,000 compounds, 1.1% hits; AID 1861; in the data active = inhibition above about 16%, passing the limit was not always enough;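 also: cells stimulated with the agonist NPW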
zfTRPN1 agonist: agonists of zebrafish TRPN1 channel; 220,000 compounds, 0.18% hits; activation, % at 3 µM; HEK293 zebrafish TRPN1-YFP, Fluo-8 calcium fluorescence; 100% = response to 87 µM carbachol; AID 1424;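 active = activation above its plate's cutoff, the mean activation of test wells on that plate plus 3 SD, cut at about 19% in these data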
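Assay system: Zebrafish TRPN1-YFP in HEK293 cells | Incubation: Dye loading 1 h at 37 °C, then 30 min room temperature | Measured by: Kinetic Fluo-8 fluorescence, ex 470-495, em 515-575 nm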
LANA-H2B inh: blocks KSHV LANA binding to histone H2A/H2B; Q9QR71; cell-free LANA-H2A/H2B peptide, fluorescence polarization; inhibition, % (concentration not given with the values); 320,000 compounds, 0.6% hits; in the data active = inhibition mostly above about 10%, no sharp cut-off; inactive = mostly below about 6.7%
Target sequence (Q9QR71 whole entry, looked up): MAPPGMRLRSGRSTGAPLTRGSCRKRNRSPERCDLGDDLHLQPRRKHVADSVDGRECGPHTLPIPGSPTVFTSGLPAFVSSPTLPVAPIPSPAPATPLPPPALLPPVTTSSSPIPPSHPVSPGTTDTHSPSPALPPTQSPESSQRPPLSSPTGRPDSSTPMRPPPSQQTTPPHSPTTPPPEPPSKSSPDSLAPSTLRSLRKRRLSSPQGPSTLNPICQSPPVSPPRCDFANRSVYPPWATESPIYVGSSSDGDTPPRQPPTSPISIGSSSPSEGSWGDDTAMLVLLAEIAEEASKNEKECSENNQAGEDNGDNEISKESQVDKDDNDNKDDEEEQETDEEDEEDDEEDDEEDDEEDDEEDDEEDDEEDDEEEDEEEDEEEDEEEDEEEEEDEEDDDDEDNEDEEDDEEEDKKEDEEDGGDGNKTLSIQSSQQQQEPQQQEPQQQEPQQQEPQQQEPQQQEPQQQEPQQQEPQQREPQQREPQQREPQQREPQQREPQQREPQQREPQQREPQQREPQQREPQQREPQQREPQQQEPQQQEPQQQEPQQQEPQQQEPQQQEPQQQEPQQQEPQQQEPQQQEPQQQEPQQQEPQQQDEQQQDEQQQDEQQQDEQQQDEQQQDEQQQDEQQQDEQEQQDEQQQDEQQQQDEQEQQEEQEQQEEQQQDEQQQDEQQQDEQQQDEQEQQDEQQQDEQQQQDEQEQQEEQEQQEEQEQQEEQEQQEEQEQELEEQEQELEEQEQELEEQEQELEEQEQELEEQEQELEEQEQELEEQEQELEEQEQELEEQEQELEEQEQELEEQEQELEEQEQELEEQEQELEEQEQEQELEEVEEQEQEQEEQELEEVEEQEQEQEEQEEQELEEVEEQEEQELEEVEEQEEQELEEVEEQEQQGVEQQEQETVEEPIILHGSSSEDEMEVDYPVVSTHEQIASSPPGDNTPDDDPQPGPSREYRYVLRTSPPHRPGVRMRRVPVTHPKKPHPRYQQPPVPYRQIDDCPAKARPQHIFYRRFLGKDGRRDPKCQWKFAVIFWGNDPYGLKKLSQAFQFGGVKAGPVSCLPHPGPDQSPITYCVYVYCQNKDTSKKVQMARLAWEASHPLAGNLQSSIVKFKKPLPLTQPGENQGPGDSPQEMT
Large screens that a line does not name were inactive. Compounds with a hit are over-represented: about 3.4% of the library has one in this group of screens.

CCOc1ccc(NC(=O)CN(C)C(=O)c2cc(-c3ccc(OC)cc3)nc3ccccc23)cc1OCC	TAAR1 antag 56.1 (no result: TRPML3 ag, GPR7 antag, zfTRPN1 agonist, LANA-H2B inh)
N#CC1=C(N)NC(SCc2ccccc2)=C(C#N)C12CCCC2	none
CN1C(=S)N(c2cccnc2)C(=O)/C1=C\c1ccc(C(C)(C)C)cc1	none
O=C(NCC1CCCO1)C(c1cccs1)N(Cc1cccs1)C(=O)Cn1nnc(-c2cccs2)n1 (stereo not given)	TAAR1 antag 49
Nc1ccn([C@@H]2O[C@H](C(=O)N[C@H](CO)Cc3ccccc3)[C@@H](O)[C@H]2O)c(=O)n1	none (no result: TRPML3 ag, GPR7 antag, zfTRPN1 agonist, LANA-H2B inh)
COc1ccc(S(=O)(=O)N2CCCCC2)cc1NC(=O)C1CC1	none (no result: TRPML3 ag, GPR7 antag, zfTRPN1 agonist)
Clc1ccc(Cn2nnc(-c3ccccc3)n2)cc1	none
COc1ccc(Cl)cc1C(=O)Nc1ccccc1N1CCN(C(=O)C(C)C)CC1	GPR7 antag 19.9
Cc1ccc(-c2cc3cccc[n+]3cc2-c2ccc(C)cc2)cc1	GPR7 antag 22
Fc1ccc(/C=C2\CCCC3=C2Nc2ncnn2C3c2ccc(F)cc2)cc1 (stereo not given)	TAAR1 antag 65
Nc1ccc(-c2cc(-c3cccc(N)c3)nc(-c3ccccc3)n2)cc1	GPR7 antag 29
CCOC(=O)N1CCN(C(=O)c2c[nH]c3ccc(S(=O)(=O)N(C)c4ccc(OCC)cc4)cc3c2=O)CC1	none (no result: TRPML3 ag, zfTRPN1 agonist)
Clc1cccc2c1Sc1ccccc1CC2N1CCNCC1 (stereo not given)	GPR7 antag 58.2
CC(=O)O[C@@H]1C=C[C@@H](C#Cc2ccc(C(C)(C)C)cc2)O[C@@H]1COC(=O)Nc1ccccc1	none (no result: TRPML3 ag, GPR7 antag, zfTRPN1 agonist, LANA-H2B inh)
Cc1ccc(C2=N/C(=C\c3coc4ccccc4c3=O)C(=O)O2)cc1	none (no result: TRPML3 ag, GPR7 antag, zfTRPN1 agonist, LANA-H2B inh)
O=C(CCN1C(=O)/C(=C/c2ccccc2)SC1=S)NNC(=O)c1cccnc1	TAAR1 antag 60
O=C(OC1CCOC1=O)c1cc(-c2ccc(Br)cc2)nc2ccccc12 (stereo not given)	none
O=C(Nc1ccc(Cl)cc1)c1cc2c(cc1O)[nH]c1ccccc12	GPR7 antag 43
COc1ccc(NC(=O)C2=Cc3ccccc3OC2)cc1	none
CCc1ccc(OCCNc2cc(N3CCNC(C)C3)ccc2[N+](=O)[O-])cc1 (stereo not given)	TAAR1 ag 43 (no result: TRPML3 ag, GPR7 antag, zfTRPN1 agonist)
O=C(COC(=O)c1ccc(O)cc1O)Nc1ccc(Cl)cn1	none (no result: TRPML3 ag, zfTRPN1 agonist)
O=C(Nc1ccccn1)c1ccc2c(c1)S(=O)(=O)c1ccccc1C2=O	none
CCN(CC)CCCNC(=O)c1cc(-c2ccc(Cl)c(Cl)c2)on1	LANA-H2B inh 19 (no result: TAAR1 ag, TAAR1 antag)
O=C(Nc1ccc(Nc2ccccc2)cc1)c1ccc(Cl)c([N+](=O)[O-])c1	TAAR1 antag 51.5 (no result: TRPML3 ag, zfTRPN1 agonist)
COc1cc(/C=N/NC(=O)c2ccc(CSc3nc4ccccc4[nH]3)cc2)cc(OC)c1OC	TAAR1 antag 52.4
CC1Sc2ccc(S(=O)(=O)N3CCC(C(=O)NCC(C)c4ccccc4)CC3)cc2NC1=O (stereo not given)	TAAR1 ag 42 (no result: TRPML3 ag, zfTRPN1 agonist)
Cc1c(C(=O)NCc2cccc(Cl)c2)sc(=O)n1Cc1ccc(F)cc1	none (no result: TRPML3 ag, GPR7 antag, zfTRPN1 agonist, LANA-H2B inh)
CC(=O)c1cc(NC(=O)c2ccc([N+](=O)[O-])cc2)c(=O)oc1C	none
O=C(C1CCN(c2ncnc3c2nc2n3CCCCC2)CC1)N1CCN(c2ccccc2F)CC1	none (no result: TRPML3 ag, zfTRPN1 agonist)
CCCNC(=O)c1ccc(N2CCC3(CC2)CC(c2cccc(Br)c2)=NO3)c([N+](=O)[O-])c1	TAAR1 antag 51 (no result: TRPML3 ag, zfTRPN1 agonist)
CC1=CC(=C(C#N)C#N)c2ccccc2N1C	LANA-H2B inh 46.2
NC1=NC[C@H](Cc2ccccc2)N1CCCCC1CCCCC1	TAAR1 antag 57.8 (no result: TRPML3 ag, GPR7 antag, zfTRPN1 agonist)
